According to PMC6445238 (Drug Design, Development and Therapy, 2019):

Experiments:
Assay type in all cases: in vivo, human
Single ascending dose = experiment: Single ascending dose
Outline: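 After a single oral dose, plasma was sampled predose and at 0.25–72 h, and urine was collected over 0–24 h. Samples were mixed with DMSO and a deuterated internal standard, extracted with methanol, diluted with 0.1% ammonium acetate, and run by UPLC-MS/MS using MRM at m/z 460.1→214.2. Analysis was non-compartmental: t1/2 = 0.693/λz, AUC by linear trapezoidal rule, BLQ values before Cmax set to zero.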

[1] = tested on: alpha-synuclein oligomer, total tau, phosphor-tau; experiment: MAD study, PD biomarkers
Outline: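 Healthy male volunteers in the MAD part: young (19–45 y) or elderly (>60 y), randomized 6 active : 2 placebo per cohort, oral dosing once daily for 7 days. Blood and CSF sampled for alpha-synuclein oligomer, and CSF for total and phospho-tau, at day 1 predose and day 7, 1 h after last dose. CSF (about 2 mL) by lumbar puncture at L3–L4. Protein levels were measured by an external biomarker core.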

[2] = PD assessments with CNS scales

Structure (SMILES): Cc1nn(Cc2ccc(Br)cc2)c(C)c1NC(=O)CSc1ccccc1 [KM-819]
- variability (CV%) of AUCinf and Cmax (Single ascending dose; SAD): up to 55%
- dose proportionality of plasma exposure (AUC and Cmax) after a single dose (Single ascending dose; SAD, 10–400 mg): less than dose-proportional increase
- 24-hour recovery in urine (percent of dose) (Single ascending dose; SAD, all subjects): less than 1%
- AUCinf, geometric mean (CV%) (Single ascending dose; single 10 mg, young): 594.2 (24.4) ng·h/mL
- AUClast, geometric mean (CV%) (Single ascending dose; single 10 mg, young): 583.4 (24.5) ng·h/mL
- CL/F, geometric mean (CV%) (Single ascending dose; single 10 mg, young): 16,830 (24.4) mL/h
- Cmax, geometric mean (CV%) (Single ascending dose; single 10 mg, young): 244.1 (31.4) ng/mL
- Tmax, median (min–max) (Single ascending dose; single 10 mg, young): 1.50 (0.50–2.00) h
- t1/2, geometric mean (CV%) (Single ascending dose; single 10 mg, young): 1.786 (28.3) h
- tlag, median (min–max) (Single ascending dose; single 10 mg, young): 0.00 (0.00–0.25) h
- AUCinf, geometric mean (CV%) (Single ascending dose; single 30 mg, young): 1,731 (17.3) ng·h/mL
- AUClast, geometric mean (CV%) (Single ascending dose; single 30 mg, young): 1,705 (17.1) ng·h/mL
- CL/F, geometric mean (CV%) (Single ascending dose; single 30 mg, young): 17,340 (17.3) mL/h
- Cmax, geometric mean (CV%) (Single ascending dose; single 30 mg, young): 503.6 (28.0) ng/mL
- Tmax, median (min–max) (Single ascending dose; single 30 mg, young): 1.00 (0.50–2.00) h
- t1/2, geometric mean (CV%) (Single ascending dose; single 30 mg, young): 4.791 (25.0) h
- tlag, median (min–max) (Single ascending dose; single 30 mg, young): 0.00 (0.00–0.00) h
- AUCinf, geometric mean (CV%) (Single ascending dose; single 100 mg, young): 4,872 (30.8) ng·h/mL
- AUClast, geometric mean (CV%) (Single ascending dose; single 100 mg, young): 4,306 (31.1) ng·h/mL
- CL/F, geometric mean (CV%) (Single ascending dose; single 100 mg, young): 20,530 (30.8) mL/h
- Cmax, geometric mean (CV%) (Single ascending dose; single 100 mg, young): 1,152 (36.7) ng/mL
- Tmax, median (min–max) (Single ascending dose; single 100 mg, young): 2.00 (1.00–4.00) h
- t1/2, geometric mean (CV%) (Single ascending dose; single 100 mg, young): 9.159 (41.2) h
- tlag, median (min–max) (Single ascending dose; single 100 mg, young): 0.00 (0.00–0.00) h
- AUC higher in elderly than in young (Single ascending dose; single 200 mg): 49%
- Cmax, elderly compared with young (Single ascending dose; single 200 mg): similar
- t1/2 higher in elderly than in young (Single ascending dose; single 200 mg): 17%
- AUCinf, geometric mean (CV%) (Single ascending dose; single 200 mg, elderly): 10,970 (9.8) ng·h/mL
- AUClast, geometric mean (CV%) (Single ascending dose; single 200 mg, elderly): 10,840 (10.3) ng·h/mL
- CL/F, geometric mean (CV%) (Single ascending dose; single 200 mg, elderly): 18,230 (9.8) mL/h
- Cmax, geometric mean (CV%) (Single ascending dose; single 200 mg, elderly): 1,766 (26.0) ng/mL
- Tmax, median (min–max) (Single ascending dose; single 200 mg, elderly): 2.00 (1.0–4.00) h
- t1/2, geometric mean (CV%) (Single ascending dose; single 200 mg, elderly): 10.55 (28.5) h
- tlag, median (min–max) (Single ascending dose; single 200 mg, elderly): 0.00 (0.00–0.00) h
- AUCinf, geometric mean (CV%) (Single ascending dose; single 200 mg, young): 7,338 (51.9) ng·h/mL
- AUClast, geometric mean (CV%) (Single ascending dose; single 200 mg, young): 7,637 (47.7) ng·h/mL
- CL/F, geometric mean (CV%) (Single ascending dose; single 200 mg, young): 27,260 (51.9) mL/h
- Cmax, geometric mean (CV%) (Single ascending dose; single 200 mg, young): 1,879 (55.3) ng/mL
- Tmax, median (min–max) (Single ascending dose; single 200 mg, young): 2.00 (1.00–4.00) h
- t1/2, geometric mean (CV%) (Single ascending dose; single 200 mg, young): 9.010 (71.6) h
- tlag, median (min–max) (Single ascending dose; single 200 mg, young): 0.00 (0.00–0.25) h
- AUCinf, geometric mean (CV%) (Single ascending dose; single 400 mg, young): 12,640 (36.1) ng·h/mL
- AUClast, geometric mean (CV%) (Single ascending dose; single 400 mg, young): 12,210 (33.3) ng·h/mL
- CL/F, geometric mean (CV%) (Single ascending dose; single 400 mg, young): 31,650 (36.1) mL/h
- Cmax, geometric mean (CV%) (Single ascending dose; single 400 mg, young): 2,767 (43.4) ng/mL
- Tmax, median (min–max) (Single ascending dose; single 400 mg, young): 4.00 (2.00–4.00) h
- t1/2, geometric mean (CV%) (Single ascending dose; single 400 mg, young): 8.527 (63.2) h
- tlag, median (min–max) (Single ascending dose; single 400 mg, young): 0.00 (0.00–0.00) h
- Alpha-synuclein oligomer, CSF, change from baseline (day 1 predose) to day 7, mean (SD) ([1]; 30 mg QD, young): 49.94 (72.09) pg/mL
- Alpha-synuclein oligomer, plasma, change from baseline (day 1 predose) to day 7, mean (SD) ([1]; 30 mg QD, young): 3,884.41 pg/mL
- Phosphor-tau, CSF, change from baseline (day 1 predose) to day 7, mean (SD) ([1]; 30 mg QD, young): 6.41 (19.04) pg/mL
- Total tau, CSF, change from baseline (day 1 predose) to day 7, mean (SD) ([1]; 30 mg QD, young): 60.30 (64.42) pg/mL
- Alpha-synuclein oligomer, CSF, change from baseline (day 1 predose) to day 7, mean (SD) ([1]; 100 mg QD, young): −252.56 (643.49) pg/mL
- Alpha-synuclein oligomer, plasma, change from baseline (day 1 predose) to day 7, mean (SD) ([1]; 100 mg QD, young): 575.46 (18,379.46) pg/mL
- Phosphor-tau, CSF, change from baseline (day 1 predose) to day 7, mean (SD) ([1]; 100 mg QD, young): 0.21 (1.13) pg/mL
- Total tau, CSF, change from baseline (day 1 predose) to day 7, mean (SD) ([1]; 100 mg QD, young): 9.23 (15.82) pg/mL
- Alpha-synuclein oligomer, CSF, change from baseline (day 1 predose) to day 7, mean (SD) ([1]; 200 mg QD, elderly): 34.87 (51.42) pg/mL
- Alpha-synuclein oligomer, plasma, change from baseline (day 1 predose) to day 7, mean (SD) ([1]; 200 mg QD, elderly): −11,712.09 pg/mL
- Phosphor-tau, CSF, change from baseline (day 1 predose) to day 7, mean (SD) ([1]; 200 mg QD, elderly): 5.16 (10.88) pg/mL
- Total tau, CSF, change from baseline (day 1 predose) to day 7, mean (SD) ([1]; 200 mg QD, elderly): 29.30 (100.07) pg/mL
- Alpha-synuclein oligomer, CSF, change from baseline (day 1 predose) to day 7, mean (SD) ([1]; 200 mg QD, young): 0.60 (18.22) pg/mL
- Alpha-synuclein oligomer, plasma, change from baseline (day 1 predose) to day 7, mean (SD) ([1]; 200 mg QD, young): 3,809.51 pg/mL
- Phosphor-tau, CSF, change from baseline (day 1 predose) to day 7, mean (SD) ([1]; 200 mg QD, young): 4.47 (7.88) pg/mL
- Total tau, CSF, change from baseline (day 1 predose) to day 7, mean (SD) ([1]; 200 mg QD, young): −3.16 (15.01) pg/mL
- Alpha-synuclein oligomer, CSF, change from baseline (day 1 predose) to day 7, mean (SD) ([1]; 400 mg QD, young): 18.21 (103.83) pg/mL
- Alpha-synuclein oligomer, plasma, change from baseline (day 1 predose) to day 7, mean (SD) ([1]; 400 mg QD, young): −64,843.29 pg/mL
- Phosphor-tau, CSF, change from baseline (day 1 predose) to day 7, mean (SD) ([1]; 400 mg QD, young): 6.70 (11.82) pg/mL
- Total tau, CSF, change from baseline (day 1 predose) to day 7, mean (SD) ([1]; 400 mg QD, young): 27.86 (66.07) pg/mL
- Bond and Lader VAS ([2]; SAD and MAD): No signs of KM-819 treatment-related effects
- C-SSRS ([2]; SAD and MAD): no apparent treatment or cohort differences
- K-WAIS-IV ([2]; SAD and MAD): no clear treatments differences
- POMS ([2]; SAD and MAD): no apparent treatment or cohort differences
- effects on the estimated pharmacodynamic variables ([2]; whole study): No clear treatment-related effects
